Shown are actives, neighbours in structure and some others; about 1.3% of the full set was active somewhere.
CSN inh = CSN deneddylation inhibition; Purified CSN, SCF-Nedd8-OG deneddylation, fluorescence polarization; inhibition, % at 12.5 µM; actives 0.38% (n = 360,000); AID 651999;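 active = pattern-corrected inhibition above about 35%, with an unprinted fluorescence ratio check between 0.5 and 1.5, limit read from the data, passing the limit was not always enough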
Target sequence (Q92905 whole entry, looked up, one chain of several): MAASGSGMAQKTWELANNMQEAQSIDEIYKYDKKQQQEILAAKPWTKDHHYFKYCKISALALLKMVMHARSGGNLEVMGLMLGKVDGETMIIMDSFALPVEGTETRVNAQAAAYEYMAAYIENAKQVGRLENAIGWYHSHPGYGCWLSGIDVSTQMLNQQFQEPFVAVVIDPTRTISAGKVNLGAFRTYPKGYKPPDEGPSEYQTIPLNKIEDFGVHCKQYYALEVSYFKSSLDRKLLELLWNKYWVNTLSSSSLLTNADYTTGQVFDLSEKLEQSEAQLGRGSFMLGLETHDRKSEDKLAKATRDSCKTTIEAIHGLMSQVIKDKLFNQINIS
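test system = HEK293T-derived human Csn5 enzyme | amount = 0.24 nM Csn5 enzyme, final concentration | medium = Tris/NaCl/DTT buffer, pH 7.5 | schedule = 90 min reaction at room temperature | signal = FP | evaluation = inhibition of Csn5 cleavage, % | compound dosing = single dose of 12.5 µM compound with 0.25% DMSO | probe or stimulus = 10 nM SCFSkp2-Nedd8OG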
aDG glyco act = increases alpha dystroglycan glycosylation. Pro5-aDG cells, alpha-DG glycosylation AlphaScreen (IIH6); 0% Pro5, 100% B10-LARGE cell signal. activation, % at 10 µM. actives 0.22% (n = 360,000);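 active = activation of at least 8% versus controls, or a plate z-score of at least 8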;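 also: Pro5 are CHO cells carrying HIG-tagged alpha-DG that lacks glycosylation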
TPT1 inhibitor = inhibitors of Candida albicans tRNA 2'-phosphotransferase TPT1; recombinant caTPT1, FP RNA substrate dephosphorylation; inhibition, % at 5 µM; actives 0.81% (n = 300,000); AID 1962;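 active = inhibition above the mean of all tested compounds plus 3 SD, set per screening campaign, cut at about 24% in these data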
HNF4A DNA FP = change in binding of human HNF4 alpha to DNA. P41235. HNF4a-FITC DNA binding, fluorescence polarization, 1 h. activity change, % at 10 µM. actives 0.3% (n = 360,000). AID 1224865; in the data active = activity change above about 30%, passing the limit was not always enough
Xi reactivation = X-chromosome reactivation activator; activation, % at 7.58 µM; XiGFP mouse fibroblasts, % GFP-positive cells imaging, 3 d; cells co-treated with 5-aza-dC sensitizer; scaled so ellipticine positive control = 100%; actives 0.055% (n = 360,000);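 active = mean normalized replicate activation at least 10% and every replicate at or above 10%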
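Material: SV40-immortalized XiGFP fibroblast cells, line 68-5-11 | Buffer or medium: DMEM containing 5-aza-dC | Dosing: One concentration, pinned | Times: 3 d treatment, 15 min room-temperature fixation | Controls: Ellipticine 6 µM positive control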
Rpn11 inh = Rpn11 (human) deubiquitinase inhibition; O00487; human 26S proteasome, Ub4-pepOG fluorescence polarization; 20S core pre-blocked with epoxomicin; inhibition, % at 20 µM; actives 0.59% (n = 360,000);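 active = inhibition at 20 µM, scaled to each plate's controls, above about 33%, limit read from the data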
caTPT1 confirm = TPT1 (C. albicans) inhibition, confirmation; shares compounds with TPT1 inhibitor; recombinant caTPT1, fluorescence polarization, RNase T1 coupled; actives 74% (n = 2,400); inhibition, % at 5 µM;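 active = inhibition above the primary screen limit, the mean inhibition of all tested compounds plus 3 SD, cut at about 25% in these data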
RNase T1 counter = blocks Aspergillus oryzae RNase T1, a TPT1 counter-screen; shares compounds with TPT1 inhibitor; RNase T1 cleavage, fluorescence polarization, 1536-well; inhibition, % at 5 µM; actives 83% (n = 2,400); AID 2153;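 active = inhibition above the solvent-only control well mean plus 3 SD, limit set per screening run, cut at about 23% in these data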;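 also: inhibitors block cleavage so intact labeled substrate keeps polarization high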
Target sequence (P00651 whole entry, looked up): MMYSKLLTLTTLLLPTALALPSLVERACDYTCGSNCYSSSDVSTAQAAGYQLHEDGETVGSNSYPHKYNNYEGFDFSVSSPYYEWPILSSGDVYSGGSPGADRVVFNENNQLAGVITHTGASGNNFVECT
Rpn11 confirm = confirmation of human proteasome Rpn11 inhibitors | shares compounds with Rpn11 inh | purified human 26S proteasome, Ub4-pepOG fluorescence polarization; proteasome pretreated with epoxomicin | inhibition, % at 20 µM | actives 29% (n = 1,900)
MMP-2 counter-1 = MMP-2 (human) inhibition counter-screen; shares compounds with Rpn11 inh; recombinant MMP-2, FRET peptide cleavage fluorescence; inhibition, % at 20 µM; actives 4% (n = 1,900); AID 602330;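 also: human MMP-2 activated beforehand with APMA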
Thrombin FP = blocks bovine thrombin, flagging nonselective RPN11 hits | actives 13% (n = 1,900) | bovine thrombin cleavage of Ub4-pepOG, fluorescence polarization | shares compounds with Rpn11 inh | AID 602333 | inhibition, % at 20 µM;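 active = mean inhibition at least 40% at 20 µM, or signal 3 deviations below plate average, so some actives read negative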
CSN5 deneddyl = validation of inhibitors of human CSN-mediated cullin deneddylation | shares compounds with CSN inh | Csn5 deneddylation of SCF-Nedd8OG, fluorescence polarization, 90 min | inhibition, % at 16.6 µM | actives 62% (n = 540); in the data active = inhibition above about 50%
MMP-2 counter-2 = counter-screen for CSN deneddylation inhibitors: human MMP-2 inhibition; shares compounds with CSN inh; recombinant MMP-2, FRET substrate fluorescence, 60 min; inhibition, % at 16.6 µM; actives 33% (n = 540); AID 720655;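 active = corrected plate-normalized z-score of 5 or more, or -5 or less, or inhibition of 15% or more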
Thrombin cntr = blocks bovine thrombin in a CSN deneddylation counter-screen | shares compounds with CSN inh | bovine thrombin cleavage of Ub4-pepOG, fluorescence polarization | inhibition, % at 16.6 µM | actives 49% (n = 540);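 active = inhibition at or above a set limit, with a fluorescence interference ratio between 0.5 and a set maximum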
Numbers stand for hits; - = inactive; . = not tested or not shown; + = active, no number. Rule as the data show it, unless noted: active = inhibition above about 40%; inactive = the rest.

SMILES	CSN inh	aDG glyco act	TPT1 inhibitor	HNF4A DNA FP	Xi reactivation	Rpn11 inh	caTPT1 confirm	RNase T1 counter	CSN5 deneddyl	MMP-2 counter-2	Thrombin cntr	others
COc1ccc(/C=C2\C(=O)NC(=S)N2C(=O)c2ccc(C)cc2)cc1	48	-	49	-	-	64	66	78	-	-	37	Rpn11 confirm=107;MMP-2 counter-1=-;Thrombin FP=56
COc1ccc(C2C(C#N)=C(N)Oc3cc(O)ccc32)cc1 (stereo unspecified)	-	-	.	-	-	-	.	.	.	.	.
C[C@H]1CN([C@@H](C)CO)C(=O)c2cc(C#CCN(C)C)cnc2O[C@H]1CN(C)Cc1ccc(F)cc1	.	.	.	.	-	.	.	.	.	.	.
O=C(N/N=C/c1ccco1)c1cc([N+](=O)[O-])cc([N+](=O)[O-])c1	-	-	-	-	-	-	.	.	.	.	.
O=C(O)c1cccc(-c2ccc(/C=N/Nc3ccc([N+](=O)[O-])cc3)o2)c1	93	-	124	-	-	.	126	120	51	-	-
CCCN1[C@H](C(=O)N2CCN(C)CC2)[C@@H](CO)[C@@H]2Cn3c(ccc(-c4ccccc4F)c3=O)[C@@H]21	.	.	.	.	-	.	.	.	.	.	.
O=C1CC(=O)N(Cc2ccco2)C(=O)N1	66	-	92	-	.	162	47	59	-	25	44	Rpn11 confirm=125;MMP-2 counter-1=-;Thrombin FP=64
O=C(O)C(c1ccccc1)N1C(=O)/C(=C\c2ccc(-c3ccccc3Cl)o2)SC1=S (stereo unspecified)	92	-	124	-	-	.	128	130	-	-	94
O=C1/C(=C/c2ccncc2)SC(=S)N1C1CCCCC1	-	-	-	-	-	-	.	.	.	.	.
O=[N+]([O-])c1ccc(N/N=C/c2c[nH]c3ccccc23)cc1	57	-	125	78	.	115	106	109	56	-	57	Rpn11 confirm=84;MMP-2 counter-1=-;Thrombin FP=59
C[C@H]1CN([C@@H](C)CO)C(=O)c2cc(/C=C/c3ccccc3)cnc2O[C@@H]1CN(C)S(=O)(=O)c1ccccc1	.	.	.	.	-	.	.	.	.	.	.
COc1cn(-c2ccccc2)nc1C(=O)Nc1ccc(C)cc1	-	-	-	-	-	-	.	.	.	.	.
CCOc1cc(/C=C(/C#N)C(=O)Nc2ccc(O)cc2)cc(Br)c1O	63	-	+	54	.	.	171	164	-	-	68
O=C(C[C@H]1CC[C@H](NC(=O)Nc2ccccc2)[C@H](CO)O1)NCc1cccc(F)c1	.	.	.	.	-	.	.	.	.	.	.
CCCCCCCCCC(=O)O	-	-	.	-	.	-	.	.	.	.	.
CN(CCCCOc1ccc(F)cc1)Cc1ccccc1	-	-	-	-	-	-	.	.	.	.	.
CC(C)N1CCc2c(sc(NC(=O)c3ccc(S(=O)(=O)N4CCc5ccccc54)cc3)c2C(N)=O)C1	47	-	82	53	.	.	84	93	.	-	-
CCCN1C=CC(=CC=C(C#N)C#N)C=C1	83	-	144	-	-	.	165	161	-	-	83
COc1ccc(N=Cc2c(O)c3ccccc3n2C(C)=O)cc1	61	-	122	97	-	.	131	128	50	-	56
Cc1cc2nc3s/c(=C/c4ccc(-c5ccccc5C(=O)O)o4)c(=O)n3c2cc1C	99	-	112	-	-	.	125	123	-	-	64
C[C@H]1CN([C@@H](C)CO)S(=O)(=O)c2ccc(C#CCN(C)C)cc2O[C@@H]1CN(C)C(=O)c1ccccc1F	.	.	.	.	-	.	.	.	.	.	.
O=C(N/N=C/c1c(O)ccc2ccccc12)c1cccc(C(F)(F)F)c1	69	-	135	92	-	.	149	137	63	-25	49
COc1cccc(C(=O)NCC(=O)N/N=C/c2c(C)[nH]c3ccccc23)c1	-	-	-	-	-	-	.	.	.	.	.
O=[N+]([O-])c1ccc(N/N=C/C=C/c2ccco2)cc1	56	-	119	89	-	.	123	122	52	-	44
Nc1ccc(/C=C/C(=O)c2cccs2)cc1	40	-	78	-	-	.	96	99	72	-	32
SMILES	CSN inh	aDG glyco act	TPT1 inhibitor	HNF4A DNA FP	Xi reactivation	Rpn11 inh	caTPT1 confirm	RNase T1 counter	CSN5 deneddyl	MMP-2 counter-2	Thrombin cntr	others
C=CCN1C=CC(=CC=C(C#N)C#N)C=C1	91	-	137	-	-	.	158	155	98	-	79
CN(C)c1ccc(/C=C2\C(=N)N3N=C(CC(=O)N4CCCCC4)SC3=NC2=O)cc1	90	-	122	-	-	.	140	148	76	-57	94
O=C(COc1ccc(Cl)cc1)N(Cc1ccccc1)c1ccccn1	-	-	-	-	.	-	.	.	.	.	.
O=C(Nc1ccccc1)N1CCCCN2[C@@H](CO)[C@@H](c3ccc(C#Cc4ccccn4)cc3)[C@@H]2C1	.	.	.	.	-	.	.	.	.	.	.
CCOc1ccc(NC(=O)/C(C#N)=C/c2ccc(N3CCCC3)c(C)c2)cc1	46	-	83	-	-	.	83	89	99	-	25
O=C(C[C@@H]1CC[C@@H]2[C@H](COC[C@H](O)CN2Cc2nccs2)O1)NCc1ccc(F)cc1	.	.	.	.	-	.	.	.	.	.	.
